Apaf-1 inh: blocks human Apaf-1 apoptosome activity; O14727; inhibition, % at 20 µM; 330,000 compounds, 0.71% hits; reconstituted apoptosome caspase-3 activity, DEVD-Rh110 fluorescence; active = inhibition of at least 40% at 20 µM
Target sequence (O14727 whole entry, looked up): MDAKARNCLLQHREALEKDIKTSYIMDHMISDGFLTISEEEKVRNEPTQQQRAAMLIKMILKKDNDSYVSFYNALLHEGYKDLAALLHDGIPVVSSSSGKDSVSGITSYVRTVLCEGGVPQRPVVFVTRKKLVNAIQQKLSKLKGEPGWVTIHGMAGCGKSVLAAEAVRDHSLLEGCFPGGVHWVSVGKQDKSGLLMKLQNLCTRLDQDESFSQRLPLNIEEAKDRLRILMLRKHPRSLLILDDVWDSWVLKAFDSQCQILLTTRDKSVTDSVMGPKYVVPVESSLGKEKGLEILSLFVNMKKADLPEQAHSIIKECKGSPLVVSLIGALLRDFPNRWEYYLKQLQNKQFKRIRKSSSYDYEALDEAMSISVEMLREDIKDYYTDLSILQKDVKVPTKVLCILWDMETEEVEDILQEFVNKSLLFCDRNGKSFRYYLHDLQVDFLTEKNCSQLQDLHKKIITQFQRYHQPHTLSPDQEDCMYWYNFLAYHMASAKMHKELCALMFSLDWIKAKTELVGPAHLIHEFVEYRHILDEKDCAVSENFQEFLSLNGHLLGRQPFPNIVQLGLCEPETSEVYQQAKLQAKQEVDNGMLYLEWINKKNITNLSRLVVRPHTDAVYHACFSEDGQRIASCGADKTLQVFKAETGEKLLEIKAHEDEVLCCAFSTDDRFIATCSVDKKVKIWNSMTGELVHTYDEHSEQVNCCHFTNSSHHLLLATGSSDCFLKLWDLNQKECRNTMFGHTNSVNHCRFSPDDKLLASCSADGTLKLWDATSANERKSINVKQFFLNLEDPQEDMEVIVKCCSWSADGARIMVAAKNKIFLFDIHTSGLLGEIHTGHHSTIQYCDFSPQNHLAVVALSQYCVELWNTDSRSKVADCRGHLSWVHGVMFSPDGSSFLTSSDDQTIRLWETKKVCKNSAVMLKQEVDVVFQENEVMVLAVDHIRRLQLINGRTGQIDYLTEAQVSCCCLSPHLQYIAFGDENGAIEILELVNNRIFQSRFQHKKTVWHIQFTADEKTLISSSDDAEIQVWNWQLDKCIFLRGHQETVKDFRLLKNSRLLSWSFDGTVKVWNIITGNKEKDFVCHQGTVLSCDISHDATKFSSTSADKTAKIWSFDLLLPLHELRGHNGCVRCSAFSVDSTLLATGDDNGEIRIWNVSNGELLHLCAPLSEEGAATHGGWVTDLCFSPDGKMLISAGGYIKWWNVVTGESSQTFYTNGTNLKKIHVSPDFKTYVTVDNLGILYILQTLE
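Material: reconstituted apoptosome with Apaf-1, cytochrome c, caspase-9, procaspase-3, dATP; medium: pH 7.5 Hepes buffer with CHAPS, BSA, DTT; also added: cytochrome c and DEVD-Rh110 substrate; timing: 30 min plus 50 min, RT; signal: Rh110 fluorescence intensity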
PfG6PD inh: PfG6PD (Plasmodium falciparum) enzyme inhibition; PfGluPho enzyme, NADPH resazurin-diaphorase fluorescence; inhibition, % at 20 µM; 350,000 compounds, 0.78% hits; AID 504690;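 active = inhibition reaching at least a set limit at 20 µM in the primary screen, cut at about 59% in these data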
ZTA counter: counter-screen for EBNA-1 inhibitors: inhibitors of Epstein-Barr virus ZTA; AID 2234; 320,000 compounds, 0.15% hits; ZTA-DNA binding, fluorescence polarization; inhibition, % at 11 µM; in the data active = inhibition above about 33%
M18AAP inhibitor: blocks P. falciparum M18 aspartyl aminopeptidase; recombinant PfM18AAP, H-Glu-NHMec fluorogenic cleavage; inhibition, % at 7.35 µM; 290,000 compounds, 1.2% hits; AID 1822;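 active = inhibition above the campaign mean inhibition over all tested compounds plus 3 SD, cut at about 28% in these data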
UBC13 polyUb: inhibitors of human UBC13 polyubiquitin chain formation; P61088; TR-FRET; inhibition, % at 20 µM; 330,000 compounds, 0.47% hits; AID 485273; in the data active = inhibition above about 45%, passing the limit was not always enough
EBNA-1 inh: blocks EBNA-1 binding to DNA; EBNA-1 DNA binding, fluorescence polarization; inhibition, % at 14.8 µM; 300,000 compounds, 0.34% hits; in the data active = inhibition above about 28%
Of the large screens only hits and unclear results are named; the others gave an inactive call. Most compounds without a hit are left out; they make up all but 2.9% or so of the library.

C#CCOCCOCCOCCNc1nc(N2CCN(C(=O)C(Cc3ccc(O)cc3)n3cc(C(N)CC(C)C)nn3)CC2)nc(N2CCN(C(=O)C(Cc3cc4ccccc4[nH]3)n3cc(C(N)C(C)CC)nn3)CC2)n1 (stereo unspecified)	UBC13 polyUb 77 (no result: PfG6PD inh)
COC(=O)NCN1C(=O)C2C3C=CC(C3)C2C1=O (stereo unspecified)	none
O=C(O)c1ccccc1-c1nnc2c(Cl)cc(C(F)(F)F)cn12	none
CC(=O)N(C)C1=C(N2CCOCC2)C(=O)c2ccccc2C1=O	Apaf-1 inh 65
CCCC(C)c1nnc(NC(=O)CCS(=O)(=O)c2ccccc2)s1 (stereo unspecified)	PfG6PD inh 75
CC(C)c1ccc(S(=O)(=O)N2CCN(CC(=O)Nc3ccc(Cl)cc3F)CC2)cc1	none (no result: M18AAP inhibitor, EBNA-1 inh)
CC(C)C(OC(=O)CN1C(=O)COc2ccccc21)C(=O)NC1CCCCC1 (stereo unspecified)	none
COC(=O)c1ccc2nc(NC(=O)CSCC(=O)OCC(=O)c3ccccc3)sc2c1	none
Cc1ccc(C(CC(=O)O)NC(=O)CCNC(=O)c2ccco2)cc1 (stereo unspecified)	none (no result: ZTA counter, M18AAP inhibitor, EBNA-1 inh)
Cc1cccc(C)c1NC(=O)CN(C)C(=O)c1ccccc1SCC(=O)N1CCCC1	Apaf-1 inh 42 (no result: M18AAP inhibitor)
COC(=O)c1oc2c(c1C)C(=O)CC(C)(C)C2	none
Cc1ccc(-n2c(C)cc(-c3csc(N)n3)c2C)cc1	none
COc1ccc2nc(NNC(=O)COc3ccccc3)sc2c1	M18AAP inhibitor 38.3
O/N=C1/C2C3C(Br)C4C5CC(C1C53)C24 (stereo unspecified)	none
Cn1cnc(Sc2ncnc3nc[nH]c23)c1[N+](=O)[O-]	PfG6PD inh 61
NS(=O)(=O)c1ccc(CNC(=S)Nc2ccc(F)c(Cl)c2)cc1	none
COc1cccc(/C=C/C(=O)N(C)CC(=O)Nc2ccc(Cl)c(C(F)(F)F)c2)c1	none (no result: M18AAP inhibitor)
CCCCN(C(=O)c1ccc(C)c(S(=O)(=O)N2CCOCC2)c1)c1c(N)n(CCCC)c(=O)[nH]c1=O	none (no result: M18AAP inhibitor)
Cc1ccc(CN(Cc2cc3cc4c(cc3[nH]c2=O)OCCO4)Cc2nnnn2Cc2ccco2)cc1	M18AAP inhibitor 30
CC1=C(C(=O)N2CCOCC2)C(c2ccc(O)cc2)NC(=S)N1 (stereo unspecified)	none
CC(=O)Nc1ccc(N/C=C/C(=O)c2ccco2)cc1	none
O=[N+]([O-])c1ccc(N2CCN(C(=S)c3cccc([N+](=O)[O-])c3)CC2)cc1	PfG6PD inh 68
COC(=O)c1cnc(NNS(=O)(=O)c2ccc(Cl)cc2)nc1C(F)(F)F	M18AAP inhibitor 29
O=C(CSc1ccccn1)Nc1ccc2[nH]c(=O)[nH]c2c1	none (no result: M18AAP inhibitor, EBNA-1 inh)
CCCn1c(N)c(C(=O)COC(=O)/C=C/c2ccc(OC(F)F)c(OC)c2)c(=O)[nH]c1=O	none (no result: ZTA counter, M18AAP inhibitor, EBNA-1 inh)
O=C(CCC(=O)OCC(=O)c1cccc([N+](=O)[O-])c1)Nc1cccc(Cl)c1Cl	none
Nc1ncc(N=Nc2cc(C(=O)O)ccc2Cl)s1	M18AAP inhibitor 29
CC(C)(C)c1ccc(C(=O)CCC(=O)OCC(=O)NCCc2ccc(S(N)(=O)=O)cc2)cc1	none (no result: M18AAP inhibitor, EBNA-1 inh)
CN1C(=O)CC(=O)N(C)c2cc(S(=O)(=O)N(C)Cc3ccccc3)ccc21	none
CN=c1scc(-c2cccs2)n1/N=C/c1ccc(O)c(O)c1O	M18AAP inhibitor 31.0
O=C1CNC(=S)N1CCc1ccc(O)c(O)c1	M18AAP inhibitor 69
COc1cc(/C=N/Nc2cc(C)nc(NS(=O)(=O)c3ccc(C)cc3)n2)ccc1O	M18AAP inhibitor 29.5 (no result: Apaf-1 inh, ZTA counter, UBC13 polyUb, EBNA-1 inh)
O=C(N/N=C/c1c(O)ccc2ccccc12)c1cccnc1	M18AAP inhibitor 31
CCOC(=O)c1c(/N=C/c2cc(OC)cc([N+](=O)[O-])c2O)sc(C)c1C	M18AAP inhibitor 28.1
Cc1ccc(C)c(C(=O)CCC(=O)NNC(=O)c2cccs2)c1	none (no result: ZTA counter, M18AAP inhibitor, EBNA-1 inh)
O=C(Cc1cccs1)NNC(=O)C12CC3CC(CC(C3)C1)C2	none
COc1ccc(CCNC(=O)c2ccc3nc(-c4ccco4)c(-c4ccco4)nc3c2)cc1OC	Apaf-1 inh 56, PfG6PD inh 62
CC(C)c1ccc(C2CC(=O)N3CN(C)CSC3=C2C#N)cc1 (stereo unspecified)	PfG6PD inh 86
Cc1[nH]n(-c2ccccc2)c(=O)c1C=Nc1ccc(S(=O)(=O)N=C(N)N)cc1	none
O=C(CCSc1nc(-c2ccc3c(c2)OCO3)cc(C(F)(F)F)n1)NCc1ccccc1	UBC13 polyUb inconclusive
CC1CCN(CCCCOc2ccccc2[N+](=O)[O-])CC1	none
O=C(c1ccc(-c2cccc(Cl)c2Cl)o1)N1CCOCC1	none
CCOC(=O)c1c(NC(=O)Cc2ccccc2)sc2c1CC(C)(C)NC2(C)C	none
Cc1ccc(-c2csc(NC(=O)c3ccc(-c4ccccc4)cc3)n2)o1	PfG6PD inh 60
Nc1ccc(N)c(C(=O)O)c1	Apaf-1 inh 67, PfG6PD inh 71 (no result: M18AAP inhibitor)
Cc1ccc(C(=O)CCC(=O)OCC(=O)N2CCN(S(=O)(=O)c3ccc(C)cc3C)CC2)cc1	none (no result: Apaf-1 inh, ZTA counter, M18AAP inhibitor, UBC13 polyUb, EBNA-1 inh)
COc1ccc(C(=O)CC(c2ccccc2)C2C(=O)CCCC2=O)cc1 (stereo unspecified)	M18AAP inhibitor 31
NC(=O)c1ccc2c(=O)c(O)c(-c3cc(Cl)c(N)c(Cl)c3)[nH]c2c1	M18AAP inhibitor 51
Cc1ccc2nc(NC(=O)CSCC(=O)OCC(=O)c3ccc(Br)cc3)sc2c1	EBNA-1 inh 29.6
Oc1ccccc1/C=N/n1c(COc2ccccc2)n[nH]c1=S	M18AAP inhibitor 28
CCOc1ccccc1C=C1SC(=S)N(CC)C1=O	none (no result: Apaf-1 inh, ZTA counter, M18AAP inhibitor, UBC13 polyUb, EBNA-1 inh)
COc1ccc([C@@]23Oc4cc(OC)cc(OC)c4[C@]2(O)[C@H](O)[C@H](C(=O)N(C)C)[C@H]3c2ccccc2)cc1	none (no result: Apaf-1 inh, ZTA counter, M18AAP inhibitor, UBC13 polyUb, EBNA-1 inh)
CCOC(=O)c1cnc(Nc2nc3ccccc3o2)nc1CN1CCN(C)CC1	M18AAP inhibitor 61 (no result: Apaf-1 inh, ZTA counter, UBC13 polyUb, EBNA-1 inh)
COc1cc(N2CCCC2)c(OC)cc1/C=C1/NC(=S)NC1=O	M18AAP inhibitor 28.5
O=C(O)c1ccc(NC(=O)c2ccc(COc3ccccc3)o2)cc1	none (no result: ZTA counter, EBNA-1 inh)
O=C(CNC(=O)c1cccc(F)c1)NC1CC1	none (no result: ZTA counter, M18AAP inhibitor, EBNA-1 inh)
CC(=O)c1ccc(NC(=O)c2cccc(N3C(=O)c4ccccc4C3=O)c2)cc1	none
CCOC(=O)C1=C(C)c2ccccc2N(C(=O)OC)C1(C)C(=O)OCC (stereo unspecified)	PfG6PD inh 61 (no result: ZTA counter, M18AAP inhibitor, UBC13 polyUb, EBNA-1 inh)
CNC[C@H](CC1CCCCC1)NC[C@H](Cc1ccccc1)NCCC12CC3CC(CC(C3)C1)C2	Apaf-1 inh 74
C/C(=N\NC(=O)c1ccc(N2CCCC2=O)cc1)c1ccc(O)cc1O	M18AAP inhibitor 28
CSc1nc2[nH]ncc2c(=O)n1-c1ccccc1	M18AAP inhibitor 61
CC1=CC(=Nc2c(C)n(C)n(-c3ccccc3)c2=O)C=CC1=O	Apaf-1 inh 43 (no result: PfG6PD inh)
CCOc1ccccc1NC(=S)N1CCN(c2ccc(O)cc2)CC1	M18AAP inhibitor 30

Screening results (PubChem)
